# GASC-1 inh – inhibitors of human GASC-1 (JMJD2C) demethylase. inhibition, % at 2.35 µM. hit rate 0.069% among 330,000. GST-JMJD2C(1-420) H3K9me3 demethylation, DELFIA europium;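 active = more than half of a compound's replicate wells show inhibition beyond 50%, single wells judged on their own value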;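 note: signal counts dimethyl H3K9 product captured on neutravidin plate; 0% = median of DMSO wells and 100% = 0.3 times that DMSO median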
# Target sequence (Q9H3R0 1-420 limits assumed): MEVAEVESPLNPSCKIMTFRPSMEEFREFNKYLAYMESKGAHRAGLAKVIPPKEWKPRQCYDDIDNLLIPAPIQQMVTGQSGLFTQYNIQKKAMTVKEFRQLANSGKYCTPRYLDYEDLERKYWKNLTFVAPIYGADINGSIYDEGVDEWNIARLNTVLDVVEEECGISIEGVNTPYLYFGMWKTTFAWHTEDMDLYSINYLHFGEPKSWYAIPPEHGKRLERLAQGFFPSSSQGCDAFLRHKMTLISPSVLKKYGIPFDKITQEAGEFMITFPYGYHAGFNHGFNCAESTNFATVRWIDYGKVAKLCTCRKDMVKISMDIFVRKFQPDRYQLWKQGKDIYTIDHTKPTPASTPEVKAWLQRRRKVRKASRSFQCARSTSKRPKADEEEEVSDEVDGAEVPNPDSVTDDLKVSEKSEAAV
# Hep lipid drop – hepatic lipid droplet formation modulation. AML12 mouse hepatocytes, oleate lipid droplets, BODIPY imaging. inhibition, % at 6.5 µM. hit rate 0.4% among 240,000. AID 1656;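 active = lipid droplet intensity inhibited by at least 50%, with more than 500 cells counted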
#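 Assay system: AML12 mouse liver cells | Compound: 6.5 µM single-point dosing | Schedule: Overnight exposure | Technique: Fluorescence imaging, 20x objective, two fields per well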
# GRIN3A LBD mod – NR3A (human) ligand-binding domain modulation. NR3A LBD differential scanning fluorimetry, Tm shift; 0% = protein alone, 100% = glycine-bound protein. Tm shift relative to glycine control, % at 25 µM. hit rate 2.5% among 340,000. AID 1259313;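 active = melting temperature shift of at least 10% of the positive control shift, at one fixed dose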
# aDG glyco act – increases alpha dystroglycan glycosylation | Pro5-aDG cells, alpha-DG glycosylation AlphaScreen (IIH6); 0% Pro5, 100% B10-LARGE cell signal | activation, % at 10 µM | hit rate 0.22% among 360,000 | AID 624168;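 active = activation of at least 8% versus controls, or a plate z-score of at least 8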;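 note: Pro5 are CHO cells carrying HIG-tagged alpha-DG that lacks glycosylation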
# NPR1 activator – GC-A (human) enzyme activation; P16066; HEK293 GC-A cells, cGMP TR-FRET, EC30 ANP; 0% at EC30 ANP, 100% saturating ANP; activation, % at 10 µM; hit rate 0.14% among 370,000; AID 1671463; in the data active = activation above about 40%
# GC-B act – GC-B (human) receptor activation; P20594; HEK293-GC-B cells, CNP EC30, cGMP TR-FRET; 0% at EC30 CNP, 100% saturating CNP; activation, % at 10 µM; hit rate 0.11% among 370,000;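 active = activation at 10 µM reaching about 35% in either raw or pattern-adjusted values, limit read from the data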
# An asterisk follows results filed as active; nt = not tested or not shown. In the library only some 3% were active in any assay of this set; here they are far more common.
SMILES,GASC-1 inh,Hep lipid drop,GRIN3A LBD mod,aDG glyco act,NPR1 activator,GC-B act
Cc1ccc(OC(F)F)c(NC(=O)Nc2cccc(C(F)(F)F)c2)c1,-8,5,29*,2,-4,-11
CSCCC(NC(=O)OCc1ccccc1)C(=O)NC(Cc1c[nH]c2ccccc12)C(=O)O (stereo not drawn),nt,nt,nt,nt,2,1
CC1CN(C(=O)CCC(=O)NCCCN2C(C)CCCC2C)c2ccccc2O1 (stereo not drawn),5,-4,-2,0,3,4
O=C(OC1CCOC1=O)C1CCN(S(=O)(=O)c2ccc(Cl)c(C(F)(F)F)c2)CC1 (stereo not drawn),0,nt,4,0,-2,51*
O=C(COc1ccc(F)cc1Cl)Nc1nnc(-c2ccc(F)c(F)c2)o1,nt,nt,nt,nt,2,-1
Cc1ccccc1-c1ccc2c(c1)[C@@H]1C[C@H](N(C)CC3CCCCC3)[C@H]([C@H](C)O)CN1CC2,nt,nt,nt,nt,-2,1
CSc1ccccc1NC(=O)CO/N=C(\C)c1cc2ccccc2o1,4,-15,11*,1,4,4
COc1cccc(CNS(=O)(=O)c2ccc3c(c2)N(C(C)=O)CCO3)c1,-7,-3,2,0,-1,-2
CCSc1nnc(-c2ccc(Cl)cc2Cl)o1,-1,nt,16*,0,30,-3
COc1ccc(NC(=O)c2ccc(C)cc2Cl)c([N+](=O)[O-])c1,0,nt,11*,0,4,5
CC1(c2nnnn2Cc2ccccc2)CCC(=O)N1CCCn1ccnc1 (stereo not drawn),nt,nt,nt,1,0,-1
c1ccc(N=C2SCCCS2)cc1,nt,nt,nt,0,5,4
O=[N+]([O-])c1cccc2ccc(/C=C/c3ccc(F)cc3)nc12,-4,-21,24*,0,-2,-10
O=C(COC(=O)C1CCN(c2ccc(C(F)(F)F)cn2)CC1)Nc1ccc(F)cc1[N+](=O)[O-],8,nt,-7,0,-2,2
CCOc1ccc(Oc2c(Cl)c(Br)nn(Cc3cccc4ccccc34)c2=O)cc1,nt,nt,nt,nt,25,-7
CC(C)(CNC(=S)NCCc1ccccc1)CNC(=S)NCCc1ccccc1,19,9,14*,2,-2,1
Cc1c(N=C2N=C(NC(=O)c3cccs3)c3ccccc32)c(=O)n(-c2ccccc2)n1C,-8,16,-2,0,80*,-4
COc1ccc(NC(=O)c2ccc(NC(=O)CSc3nc(N)cc(=O)[nH]3)cc2)cc1,12,nt,11*,0,-3,4
S=C(NCCC(c1ccccc1)c1ccccc1)Nc1ccc(Cl)cc1,5,nt,15*,0,-4,5
O=C(CSc1nnc(SCc2cccc3ccccc23)s1)c1ccc(F)cc1,nt,nt,nt,nt,1,-7
Cc1cc2nc3n(c2cc1C)CC1CC(C(=O)NCCc2cccs2)N(C)C31 (stereo not drawn),1,38,13*,0,-4,-2
COc1ccccc1Oc1cn[nH]c1-c1ccc(O)cc1O,-69,2,-5,0,25,-3
COc1ccc(N2C(=O)c3n[nH]c(C(C)C)c3C2c2ccc(F)cc2)cc1 (stereo not drawn),nt,nt,nt,nt,-23,-24
Oc1ccc(Br)cc1-c1cc(-c2ccccc2Cl)[nH]n1,8,0,23*,0,3,-5
CS(=O)(=O)c1ccc2nc(NC(=O)c3cccc(NS(=O)(=O)c4ccc(F)c(F)c4)c3)sc2c1,1,-6,26*,0,0,-1
N#C/C(=C\c1ccc(-c2ccccc2Cl)o1)C(=O)Nc1nc2ccccc2s1,-28,-34,18*,0,7,4
O=c1c2ccccc2n(Cc2ccno2)n1[C@@H](Cc1ccccc1)Cn1cc(-c2ccc(-c3ccccc3)cc2)nn1,nt,nt,nt,nt,2,2
CCN(CC)CCN1C(=O)C(O)=C(C(C)=O)C1c1ccc(OC)c(OC)c1 (stereo not drawn),0,nt,11*,0,4,2
